Data reported in ChEMBL document CHEMBL5724801, “EUbOPEN Chemogenomics Library - Multiplex” (2024).
Values joined by “and” are separate entries in the source; they are usually repeats but may differ in a detail not shown here. Identical values can stand only once.

Test system: Fibroblast
Assay: Multiplex assay against human fibroblast
Format: toxicity, cell-based
Procedure, shortened: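 Cells were classed with CellPathfinder machine-learning gating, first as Hoechst high-intensity objects or normal cells, then (normal cells) as healthy, pyknosed or fragmented nuclei, and finally (pyknosed cells) as mitotic or apoptotic. Staining of live cells at seeding used Hoechst33342, BioTracker Green Microtubule Cytoskeleton Dye, MitoTracker Red and Annexin V Alexa Fluor 680, with imaging on a CQ1 microscope at 37°C and 5% CO2 after compound addition. Tubulin, mitochondrial-mass and membrane-permeability phenotypes are per cents of healthy-nucleus cells.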

[1] = 12 h, 1 µM, compound concentration 1 uM
[2] = 12 h, 10 µM, compound concentration 10 uM
[3] = 24 h, 1 µM, compound concentration 1 uM
[4] = 24 h, 10 µM, compound concentration 10 uM
[5] = 48 h, 1 µM, compound concentration 1 uM
[6] = 48 h, 10 µM, compound concentration 10 uM

## CC(F)(F)CN1CCOc2c(nn(-c3ccccc3Cl)c2-c2ccc(Cl)cc2)C1=O
[1]
  Population Apoptotic (%): 42% and 31%
  Population Healthy Nuclei (%): 66% and 48%
  Population Hoechst High Intensity Objects (%): 0%
  Population Membrane Permeable-Phenotype (%): 1%
  Population Mitochondria Different-Phenotype (%): 4% and 10%
  Population Mitotic Cells (%): 57% and 68%
  Population Normal (%): 99% and 93%
  Population Pyknosed Nuclei (%): 15% and 25%
  Population Tubulin-Different-Phenotype (%): 61%
  Total Cell Count: 125 and 122
[2]
  Population Apoptotic (%): 47% and 30%
  Population Healthy Nuclei (%): 66% and 53%
  Population Hoechst High Intensity Objects (%): 1% and 5%
  Population Membrane Permeable-Phenotype (%): 0% and 2%
  Population Mitochondria Different-Phenotype (%): 19% and 8%
  Population Mitotic Cells (%): 52% and 70%
  Population Normal (%): 98% and 94%
  Population Pyknosed Nuclei (%): 17% and 15%
  Population Tubulin-Different-Phenotype (%): 49% and 57%
  Total Cell Count: 109 and 134
[3]
  Population Apoptotic (%): 61% and 64%
  Population Healthy Nuclei (%): 65% and 52%
  Population Hoechst High Intensity Objects (%): 1% and 4%
  Population Membrane Permeable-Phenotype (%): 1%
  Population Mitochondria Different-Phenotype (%): 2% and 10%
  Population Mitotic Cells (%): 38% and 36%
  Population Normal (%): 98% and 95%
  Population Pyknosed Nuclei (%): 15% and 20%
  Population Tubulin-Different-Phenotype (%): 75%
  Total Cell Count: 119 and 129
[4]
  Population Apoptotic (%): 33% and 35%
  Population Healthy Nuclei (%): 65% and 54%
  Population Hoechst High Intensity Objects (%): 0% and 1%
  Population Membrane Permeable-Phenotype (%): 0% and 6%
  Population Mitochondria Different-Phenotype (%): 26% and 10%
  Population Mitotic Cells (%): 66% and 64%
  Population Normal (%): 99% and 98%
  Population Pyknosed Nuclei (%): 10% and 14%
  Population Tubulin-Different-Phenotype (%): 58% and 60%
  Total Cell Count: 111 and 121
[5]
  Population Apoptotic (%): 56% and 40%
  Population Healthy Nuclei (%): 63% and 53%
  Population Hoechst High Intensity Objects (%): 1% and 4%
  Population Membrane Permeable-Phenotype (%): 4% and 1%
  Population Mitotic Cells (%): 43% and 60%
  Population Normal (%): 98% and 95%
  Population Pyknosed Nuclei (%): 11% and 7%
  Population Tubulin-Different-Phenotype (%): 35% and 72%
  Total Cell Count: 136 and 135
[6]
  Population Apoptotic (%): 78% and 54%
  Population Healthy Nuclei (%): 56% and 54%
  Population Hoechst High Intensity Objects (%): 1%
  Population Membrane Permeable-Phenotype (%): 0% and 3%
  Population Mitotic Cells (%): 21% and 45%
  Population Normal (%): 98%
  Population Pyknosed Nuclei (%): 11% and 7%
  Population Tubulin-Different-Phenotype (%): 57%
  Total Cell Count: 120 and 141

## COc1ccc2nc3ccc(OC)cc3c(SCCCN)c2c1.Cl
[1]
  Population Apoptotic (%): 27.78% and 22.73%
  Population Fragmented Nuclei (%): 27.67% and 18.52%
  Population Healthy Nuclei (%): 58.1% and 71.3%
  Population Hoechst High Intensity Objects (%): 0%
  Population Membrane Permeable-Phenotype (%): 4.08% and 5.19%
  Population Mitochondria Different-Phenotype (%): 10.88% and 10.39%
  Population Mitotic Cells (%): 72.22% and 77.27%
  Population Normal (%): 100%
  Population Pyknosed Nuclei (%): 14.23% and 10.19%
  Population Tubulin-Different-Phenotype (%): 28.57% and 25.97%
  Total Cell Count: 253 and 216
[2]
  Population Apoptotic (%): 50%
  Population Fragmented Nuclei (%): 83.22% and 87.99%
  Population Healthy Nuclei (%): 15.99% and 11.88%
  Population Hoechst High Intensity Objects (%): 0.3% and 6.47%
  Population Membrane Permeable-Phenotype (%): 6.17% and 4.52%
  Population Mitochondria Different-Phenotype (%): 24.69% and 15.25%
  Population Mitotic Cells (%): 50%
  Population Normal (%): 99.7% and 93.53%
  Population Pyknosed Nuclei (%): 0.79% and 0.13%
  Population Tubulin-Different-Phenotype (%): 53.09% and 68.93%
  Total Cell Count: 1016 and 1593
[3]
  Population Apoptotic (%): 7.41% and 18.18%
  Population Fragmented Nuclei (%): 25% and 14.63%
  Population Healthy Nuclei (%): 63.36% and 74.63%
  Population Hoechst High Intensity Objects (%): 0%
  Population Membrane Permeable-Phenotype (%): 4.76% and 3.27%
  Population Mitochondria Different-Phenotype (%): 5.44% and 7.84%
  Population Mitotic Cells (%): 92.59% and 81.82%
  Population Normal (%): 100%
  Population Pyknosed Nuclei (%): 11.64% and 10.73%
  Population Tubulin-Different-Phenotype (%): 25.17% and 21.57%
  Total Cell Count: 232 and 205
[4]
  Population Fragmented Nuclei (%): 83.95% and 88.56%
  Population Healthy Nuclei (%): 15.31% and 11.32%
  Population Hoechst High Intensity Objects (%): 0% and 5.09%
  Population Membrane Permeable-Phenotype (%): 1.21% and 3.16%
  Population Mitochondria Different-Phenotype (%): 27.27% and 24.21%
  Population Mitotic Cells (%): 87.5% and 50%
  Population Normal (%): 100% and 94.91%
  Population Pyknosed Nuclei (%): 0.74% and 0.12%
  Population Tubulin-Different-Phenotype (%): 47.27% and 59.47%
  Total Cell Count: 1078 and 1768
[5]
  Population Fragmented Nuclei (%): 28.35% and 15.03%
  Population Healthy Nuclei (%): 66.14% and 83.42%
  Population Hoechst High Intensity Objects (%): 0%
  Population Membrane Permeable-Phenotype (%): 1.79% and 1.24%
  Population Mitotic Cells (%): 71.43% and 100%
  Population Normal (%): 100%
  Population Pyknosed Nuclei (%): 5.51% and 1.55%
  Population Tubulin-Different-Phenotype (%): 18.45% and 20.5%
  Total Cell Count: 254 and 193
[6]
  Population Apoptotic (%): 60%
  Population Fragmented Nuclei (%): 84.38% and 88.09%
  Population Healthy Nuclei (%): 15.23% and 11.61%
  Population Hoechst High Intensity Objects (%): 1.01% and 7.64%
  Population Membrane Permeable-Phenotype (%): 2.56% and 4.71%
  Population Mitochondria Different-Phenotype (%): 6.67% and 4.19%
  Population Mitotic Cells (%): 40%
  Population Normal (%): 98.99% and 92.36%
  Population Pyknosed Nuclei (%): 0.39% and 0.3%
  Population Tubulin-Different-Phenotype (%): 27.69% and 51.83%
  Total Cell Count: 1293 and 1781
